According to ChEMBL document CHEMBL2429734, “Expedient Synthesis of SMAMPs via Click Chemistry” (ACS Med Chem Lett, 2013):

Tests used:
[1] = Ratio of compound HC50 to pexiganan HC50 for human RBC; type: ADME, cell-based; settings: erythrocyte
[2] = Selectivity ratio of HC50 for human RBC to MIC for Escherichia coli ATCC 25922; type: functional
[3] = Selectivity ratio of HC50 for human RBC to MIC for Staphylococcus aureus ATCC 27660; type: functional
[4] = Hemolytic activity in human RBC assessed as release of hamoglobin after 1 hr; type: ADME, cell-based, Erythrocyte; settings: for HC50 at 1 h: human red blood cells
Summary of the method: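 Lysis of human erythrocytes measured. HC50 was taken as the lowest concentration causing 50% lysis of the red blood cells.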

Klebsiella pneumoniae = test: Antibacterial activity against Klebsiella pneumoniae ATCC 13883 assessed as growth inhibition after 18 hrs by broth microdilution method in absence of 40% mouse serum; type: functional; settings: ATCC 13883, 18 h
Summary of the method: (§1)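 MIC determined by Hancock's method for cationic antimicrobial peptides, a slight modification of the CLSI microbroth dilution method, run in medium without mouse serum. Strains were S. aureus ATCC 27660, E. coli ATCC 25922, E. faecalis ATCC 29212, P. aeruginosa ATCC 10145 and K. pneumoniae ATCC 13883.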

Pseudomonas aeruginosa = test: Antibacterial activity against Pseudomonas aeruginosa ATCC 10145 assessed as growth inhibition after 18 hrs by broth microdilution method in absence of 40% mouse serum; type: functional; settings: ATCC 10145, 18 h; summary of the method: as §1
Escherichia coli [5] = test: Antibacterial activity against Escherichia coli ATCC 25922 assessed as growth inhibition incubated for 30 mins prior to inoculation measured after 18 hrs by broth microdilution method in presence of 40% mouse serum; type: functional
Summary of the method: (§2)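 Hancock-modified CLSI microbroth dilution MIC run in the presence of 40% mouse serum against S. aureus ATCC 27660 or E. coli ATCC 25922. 40% was the highest serum level used because bacterial growth was impaired at higher percentages.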

Escherichia coli [6] = test: Antibacterial activity against Escherichia coli ATCC 25922 assessed as growth inhibition after 18 hrs by broth microdilution method in absence of 40% mouse serum; type: functional; settings: ATCC 25922, 18 h; summary of the method: as §1
Staphylococcus aureus [7] = test: Antibacterial activity against Staphylococcus aureus ATCC 27660 assessed as growth inhibition incubated for 30 mins prior to inoculation measured after 18 hrs by broth microdilution method in presence of 40% mouse serum; type: functional; summary of the method: as §2
Staphylococcus aureus [8] = test: Antibacterial activity against Staphylococcus aureus ATCC 27660 assessed as growth inhibition after 18 hrs by broth microdilution method in absence of 40% mouse serum; type: functional; settings: ATCC 27660, 18 h; summary of the method: as §1
Enterococcus faecalis = test: Antibacterial activity against Enterococcus faecalis ATCC 29212 assessed as growth inhibition after 18 hrs by broth microdilution method in absence of 40% mouse serum; type: functional; settings: ATCC 29212, 18 h; summary of the method: as §1

| Molecule | Ratio [1] | Selectivity ratio [2] | Selectivity ratio [3] | HC50 at 1 h [4] [µg/mL] | MIC (Klebsiella pneumoniae) [µg/mL] | MIC (Pseudomonas aeruginosa) [µg/mL] | MIC (Escherichia coli [5]) [µg/mL] | MIC (Escherichia coli [6]) [µg/mL] | MIC (Staphylococcus aureus [7]) [µg/mL] | MIC (Staphylococcus aureus [8]) [µg/mL] | HC50 ([4]; erythrocyte, 1 h) [µg/mL] | MIC (Enterococcus faecalis) [µg/mL] |
| --- | --- | --- | --- | --- | --- | --- | --- | --- | --- | --- | --- | --- |
| NCCCOc1ccc(-n2cc(-c3cccc(-c4cn(-c5ccc(OCCCN)c(OCCCN)c5)nn4)c3)nn2)cc1OCCCN.O=C(O)C(F)(F)F.O=C(O)C(F)(F)F.O=C(O)C(F)(F)F.O=C(O)C(F)(F)F | 10 | > 160 | > 2500 | > 1000 | > 50 | 50 | 6.25 | > 50 | 0.39 | 12.5 | – | – |
| PEXIGANAN ACETATE | – | – | – | – | – | – | – | – | – | – | 120 | – |
| NCCCOc1cc(OCCCN)cc(-n2cc(-c3ccc4ccc(-c5cn(-c6cc(OCCCN)cc(OCCCN)c6)nn5)cc4c3)nn2)c1.O=C(O)C(F)(F)F.O=C(O)C(F)(F)F.O=C(O)C(F)(F)F.O=C(O)C(F)(F)F | – | – | – | 693 | 50 | > 50 | 6.25 | > 50 | 0.39 | 12.5 | – | 25 |
| NCCCOc1cc(OCCCN)cc(-c2ccc3ccc(-c4cc(OCCCN)cc(OCCCN)c4)cc3c2)c1.O=C(O)C(F)(F)F.O=C(O)C(F)(F)F.O=C(O)C(F)(F)F.O=C(O)C(F)(F)F | – | – | – | 194 | – | – | 25 | – | 1.56 | – | – | – |
| NCCCOc1cc(OCCCN)cc(-n2cc(-c3ccc4c(ccc5cc(-c6cn(-c7cc(OCCCN)cc(OCCCN)c7)nn6)ccc54)c3)nn2)c1.O=C(O)C(F)(F)F.O=C(O)C(F)(F)F.O=C(O)C(F)(F)F.O=C(O)C(F)(F)F | – | – | – | 109 | > 50 | 25 | 12.5 | > 50 | 0.39 | 25 | – | 50 |
| NCCCOc1ccc(-n2cc(-c3ccc4ccc(-c5cn(-c6ccc(OCCCN)c(OCCCN)c6)nn5)cc4c3)nn2)cc1OCCCN.O=C(O)C(F)(F)F.O=C(O)C(F)(F)F.O=C(O)C(F)(F)F.O=C(O)C(F)(F)F | – | – | – | 81 | 50 | 50 | 3.13 | > 50 | 0.19 | 25 | – | 25 |
| NCCCOc1cc(C#Cc2ccc3ccc(C#Cc4cc(OCCCN)cc(OCCCN)c4)cc3c2)cc(OCCCN)c1.O=C(O)C(F)(F)F.O=C(O)C(F)(F)F.O=C(O)C(F)(F)F.O=C(O)C(F)(F)F | – | – | – | 3.4 | – | – | 12.5 | – | 3.13 | – | – | – |
| NCCCOc1cccc(-n2cc(-c3cccc(-c4cn(-c5cccc(OCCCN)c5)nn4)c3)nn2)c1.O=C(O)C(F)(F)F.O=C(O)C(F)(F)F | – | – | – | – | > 50 | 25 | 25 | 25 | 12.5 | 50 | – | 25 |
| NCCCOc1ccc(-n2cc(-c3ccc4ccc(-c5cn(-c6cc(OCCCN)c(OCCCN)c(OCCCN)c6)nn5)cc4c3)nn2)cc1OCCCN.O=C(O)C(F)(F)F.O=C(O)C(F)(F)F.O=C(O)C(F)(F)F.O=C(O)C(F)(F)F.O=C(O)C(F)(F)F | – | – | – | 94 | > 50 | 50 | 25 | 50 | 0.39 | 12.5 | – | 25 |
| NCCCOc1cccc(-n2cc(-c3ccc4ccc(-c5cn(-c6cccc(OCCCN)c6)nn5)cc4c3)nn2)c1.O=C(O)C(F)(F)F.O=C(O)C(F)(F)F | – | – | – | – | > 50 | > 50 | > 50 | > 50 | 12.5 | > 50 | – | 50 |
| NCCCOc1cc(-n2cc(-c3ccc4ccc(-c5cn(-c6cc(OCCCN)c(OCCCN)c(OCCCN)c6)nn5)cc4c3)nn2)cc(OCCCN)c1OCCCN.O=C(O)C(F)(F)F.O=C(O)C(F)(F)F.O=C(O)C(F)(F)F.O=C(O)C(F)(F)F.O=C(O)C(F)(F)F.O=C(O)C(F)(F)F | – | – | – | 828 | > 50 | 12.5 | 25 | 25 | 0.19 | 12.5 | – | 50 |
